In the library only some 1.6% were active in any assay of this set; here they are far more common.
SKN-1 block: suppressors of acrylamide-induced Pgst-4::GFP reporter in worms, primary screen, SKN-1 inhibitor project, whole organism, uHTS, GFP/RFP fluorescence ratio, strain VP596 | C. elegans VP596 Pgst-4::GFP/RFP ratio, 24 h | inhibition, % at 21.8 µM | hit rate 0.49% among 360,000 | AID 624304, 2012;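 active = interference check ratio from 0.5 to 1.5 plus GFP to RFP signal ratio inhibition reaching or exceeding a fixed threshold, cut at about 30% in these data, passing the limit was not always enough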
Arrestin-AP2 inh: inhibitors of beta-arrestin/AP2 binding, primary screen, biochemical, GPCR trafficking, flow cytometry | beta-arrestin 1 C-terminal peptide binding to AP2 beta2-adaptin appendage (human) | FITC-arrestin peptide / GST-AP2 beads; AP2 beta2 appendage carries R879A mutation | inhibition, % at 10 µM | hit rate 0.31% among 340,000;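 active = inhibition above a set limit, near 3 SD of compounds lacking own fluorescence, cut at about 54% in these data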
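System: GST-AP2 R879A glutathione beads; medium: PBS, Tween 20 0.05%, BSA 0.1%; reagent: fluorescein-tagged arrestin peptide at 50 nM final; schedule: pre-incubation 12 min, peptide binding 1 h, room temperature; detection: flow cytometry, FL1 (488/535 nm); read-out: inhibition as reduced fluorescein signal on beads, percent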
Rin1 Abl inh: inhibitors of Rin1-Abl protein binding, primary screen, biochemical, TR-FRET; inhibition, % at 7.35 µM; Tyrosine-protein kinase ABL1 (Homo sapiens) + Ras and Rab interactor 1 (Homo sapiens), …; hit rate 0.4% among 360,000; in the data active = inhibition above about 5%, passing the limit was not always enough
MT1-MMP act inh: blockers of MT1-MMP proenzyme processing, primary screen, HT1080 RFP-PRO-GFP cells, GFP/RFP fluorescence. GFP/RFP ratio fluorescence, overnight; percent of plate control window, DMSO zero. GFP/RFP ratio change, % at 20 µM. hit rate 0.061% among 360,000;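 active = GFP/RFP ratio change of at least 30% with cell ATP level not reduced by more than half and red fluorescence within 50% of control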
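Compound: 20 µM single dose, 1% DMSO / System: HT1080 RFP-PRO-GFP cells / Controls: DMSO and RFP-L50D-GFP cell wells / Read-out basis: GFP/RFP fluorescence ratio / Schedule: overnight compound exposure at 37 °C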
Tb MetRS inh: T. brucei MetRS inhibitors, primary screen, biochemical, luminescence; purified T. brucei MetRS, ATP depletion, Kinase-Glo luminescence; AID 624268, 2012; methionyl-tRNA synthetase (Trypanosoma brucei brucei); hit rate 0.4% among 360,000; inhibition, % at 11.9 µM;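 active = inhibition above a per-plate cutoff of the control wells' mean inhibition plus 3 SD, cut at about 5.5% in these data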
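Assay system: T. brucei methionyl-tRNA synthetase, purified | Medium: HEPES buffer with MgCl2, KCl, DTT, spermine, BSA, pyrophosphatase | Compound: 11.9 µM single point | Incubation: 15 min enzyme-compound preincubation, 2 h reaction, 10 min detection, 25 °C | Measured by: Kinase-Glo luciferase luminescence reporting remaining unconsumed ATP | Measure: % inhibition normalized to control-well medians | Replication: Singlicate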
Arr-AP2 CP1: inhibitors of arrestin peptide binding to AP2, confirmation, biochemical, cherry pick 1, flow cytometry beads; shares compounds with Arrestin-AP2 inh; GST-AP2 beads, FITC arrestin peptide binding; GST-fused beta2-adaptin appendage, R879A mutant; inhibition, % at 10 µM; hit rate 2% among 1,300;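 active = inhibition above a set limit, roughly 3 SD of non-fluorescent compound noise, cut at about 38% in these data; inactive = inhibition at or below that limit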;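 also: loss of bead fluorescence from 50 nM FITC arrestin peptide bound to appendage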
Target sequence (P63010 whole entry, looked up, the tested form may be a part, one chain of several): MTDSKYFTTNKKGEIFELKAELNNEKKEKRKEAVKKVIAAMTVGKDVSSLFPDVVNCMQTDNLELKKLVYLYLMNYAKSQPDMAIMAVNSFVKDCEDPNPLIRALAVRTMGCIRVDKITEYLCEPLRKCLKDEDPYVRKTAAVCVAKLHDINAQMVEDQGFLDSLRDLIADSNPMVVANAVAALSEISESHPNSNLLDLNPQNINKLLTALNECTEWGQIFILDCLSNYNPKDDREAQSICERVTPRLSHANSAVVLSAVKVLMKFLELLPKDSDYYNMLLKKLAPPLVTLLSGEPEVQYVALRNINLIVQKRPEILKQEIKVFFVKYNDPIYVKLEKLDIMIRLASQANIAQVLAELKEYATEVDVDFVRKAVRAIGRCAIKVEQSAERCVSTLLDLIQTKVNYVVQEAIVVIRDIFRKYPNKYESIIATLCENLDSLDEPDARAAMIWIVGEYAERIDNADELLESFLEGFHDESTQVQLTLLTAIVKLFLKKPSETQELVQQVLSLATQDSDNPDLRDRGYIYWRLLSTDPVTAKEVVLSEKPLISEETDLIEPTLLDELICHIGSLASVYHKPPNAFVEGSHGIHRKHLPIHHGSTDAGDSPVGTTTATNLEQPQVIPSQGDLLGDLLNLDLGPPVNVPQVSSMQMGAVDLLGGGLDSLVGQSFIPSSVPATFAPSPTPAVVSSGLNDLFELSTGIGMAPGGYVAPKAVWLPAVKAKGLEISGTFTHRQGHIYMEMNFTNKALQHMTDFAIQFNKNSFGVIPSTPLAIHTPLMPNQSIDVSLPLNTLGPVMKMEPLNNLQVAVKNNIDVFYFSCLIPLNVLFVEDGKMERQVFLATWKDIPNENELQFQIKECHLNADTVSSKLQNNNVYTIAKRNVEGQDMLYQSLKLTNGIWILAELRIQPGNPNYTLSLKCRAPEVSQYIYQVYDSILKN
GST-FITC bead: GST-fluorescein capture on glutathione beads, confirmation, artefact control for arrestin-AP2 inhibitor project, biochemical, cherry pick 1, flow cytometry. shares compounds with Arrestin-AP2 inh. GST-fluorescein binding to GSH beads, fluorescence, counter-screen. inhibition, % at 10 µM. hit rate 2% among 1,300. AID 588338, 2011;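 active = inhibition above 50%, about 3 SD of the inhibition seen with non-fluorescent compounds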;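 also: fluorescein maleimide labelled GST captured on 4 micron glutathione beads; higher means more loss of bead fluorescence from quenching or blocked binding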
Large screens that a line does not name were inactive (follow-up assays come after a bar, where shown).

O=C(Cc1ccc(NC(=O)C2CCN(C(=O)C3CCC3)CC2)cc1)Nc1cccc(C(=O)N2CCCCC2)c1	Arrestin-AP2 inh 60 | Arr-AP2 CP1 inactive | GST-FITC bead inactive
CCOc1ccccc1NC(=O)C(NC(=O)C1CCC(C)CC1)C(C)C (stereo not given)	none
CC(=O)c1ccc(Nc2ccc([N+](=O)[O-])c3nonc23)cc1	none
NC(=O)C1CCN(C2=C(Cl)C(=O)c3ccccc3C2=O)CC1	Arrestin-AP2 inh 54 | Arr-AP2 CP1 51 | GST-FITC bead inactive
O=C(c1cnn2c(C(F)(F)F)cc(-c3ccccc3)nc12)N1CCCc2ccccc21	none | Arr-AP2 CP1 inactive | GST-FITC bead inactive
COc1cc2c(cc1OC)CN(C(=S)Nc1ccc(OC(F)F)cc1)CC2	Arrestin-AP2 inh 56 | Arr-AP2 CP1 inactive | GST-FITC bead inactive
NS(=O)(=O)c1ccc(NC(=O)/C=C/c2cn(-c3ccccc3)nc2-c2cccc(Cl)c2)cc1	Arrestin-AP2 inh 58 | Arr-AP2 CP1 inactive | GST-FITC bead inactive
O=C(Nc1cc([N+](=O)[O-])ccc1N1CCCC1)c1ccccc1	none (no result: MT1-MMP act inh)
CC(C(=O)Nc1cccc([N+](=O)[O-])c1)[n+]1ccccc1 (stereo not given)	none
CNc1ncnc2c1ncn2[C@H]1CN(CCOC)C[C@@H](CO)O1	none (no result: Arrestin-AP2 inh)
Cc1ccc(CC(=O)N2CCN(c3cccc(C(F)(F)F)c3)CC2)cc1	none
CC1C/C(=C/c2ccccn2)C(=O)/C(=C/c2ccccn2)C1 (stereo not given)	none
O=C(Nc1ccccc1F)n1ncc2cc(Cl)ccc21	Arrestin-AP2 inh 62 | Arr-AP2 CP1 inactive | GST-FITC bead inactive
CSCCC(NC(=O)C1CCC(C)CC1)C(=O)OCC(=O)c1ccc(Cl)cc1 (stereo not given)	Arrestin-AP2 inh 106 | Arr-AP2 CP1 inactive | GST-FITC bead inactive
Cc1ccn2c(NC(=O)C(C)(C)Oc3ccc(Cl)cc3)c(-c3cccs3)nc2c1	Arrestin-AP2 inh 60 | Arr-AP2 CP1 inactive | GST-FITC bead inactive
Cc1ccc(NC(=O)c2cccnc2)cc1S(=O)(=O)N1CCOCC1	none | Arr-AP2 CP1 inactive | GST-FITC bead inactive
CCOc1ccc(NC(=S)N2CCN(S(=O)(=O)c3ccccc3)CC2)cc1	Arrestin-AP2 inh 58 | Arr-AP2 CP1 inactive | GST-FITC bead inactive
COc1ccc(/C=C2\SC(=S)N(CCCC(=O)Nc3cc(C)on3)C2=O)cc1OC	Arrestin-AP2 inh 76 | Arr-AP2 CP1 inactive | GST-FITC bead inactive
CC(=O)c1ccc(OC2(C)CCN(Cc3ccc4c(c3)OCCO4)C2)cc1 (stereo not given)	none (no result: Arrestin-AP2 inh)
COc1ccccc1-c1cc2nc(-c3ccccc3)cc(N3CCN(C(=O)c4ccco4)CC3)n2n1	none (no result: Arrestin-AP2 inh)
O=C(NCCc1ccc(C(F)(F)F)cc1)C1CCC(=O)N(CCCc2ccccc2)C1 (stereo not given)	none | Arr-AP2 CP1 inactive | GST-FITC bead inactive
COc1ccc(-c2n[nH]c(=S)n2Cc2ccccc2)cc1	Arrestin-AP2 inh 56 | Arr-AP2 CP1 inactive | GST-FITC bead inactive
CSCCC(NC(=O)C12CC3CC(CC(C3)C1)C2)C(=O)OCC(=O)c1ccc(Cl)cc1 (stereo not given)	none
CC(C)(C)S(=O)(=O)/C(C#N)=N/Nc1ccc(Cl)cc1	Arrestin-AP2 inh 57 | Arr-AP2 CP1 inactive | GST-FITC bead inactive
CCOc1ccc(NC(=O)CN2C(=O)C(C)SC(C)C2=O)cc1 (stereo not given)	Arrestin-AP2 inh 55 | Arr-AP2 CP1 inactive | GST-FITC bead inactive
CC(C)Cn1c(N)c(C(=O)COC(=O)c2ccccc2Cl)c(=O)n(C)c1=O	none | Arr-AP2 CP1 inactive | GST-FITC bead inactive
COc1ccc(/C=N/Nc2ccc([N+](=O)[O-])cc2S(=O)(=O)N2CCN(C)CC2)cc1	Arrestin-AP2 inh 102 | Arr-AP2 CP1 inactive | GST-FITC bead inactive
O=C(NCc1ccco1)c1cc(S(=O)(=O)N2CCCC2)ccc1Cl	Arrestin-AP2 inh 54 | Arr-AP2 CP1 inactive | GST-FITC bead inactive
Cc1ccc(F)cc1CNC(=O)C1CCC(=O)N(CCc2ccccc2)C1 (stereo not given)	none | Arr-AP2 CP1 inactive | GST-FITC bead inactive
CCOC(=O)c1ccc(NC(=O)COc2ccc(CNCCO)cc2OCC)cc1	none
CN(C)c1ccc(C=c2c3ccccc3n3c2cc(-c2ccccc2)[n+]3C)cc1	none
Cc1cccc(N/C=C/c2onc(C)c2[N+](=O)[O-])c1	none
COC(=O)N1CCCC(c2cc(C(=O)Nc3ccccc3Cl)no2)C1 (stereo not given)	none (no result: Arrestin-AP2 inh)
Cc1cc(C(=O)CCl)c(C)n1-c1cccc([N+](=O)[O-])c1	Arrestin-AP2 inh 62 | Arr-AP2 CP1 inactive | GST-FITC bead inactive
O=C(COC(=O)C1(c2ccccc2F)CCCC1)NCc1cccs1	Arrestin-AP2 inh 58 | Arr-AP2 CP1 inactive | GST-FITC bead inactive
CN(NC(=O)COc1ccccc1)C1=NS(=O)(=O)c2ccccc21	Arrestin-AP2 inh 62 | Arr-AP2 CP1 inactive | GST-FITC bead inactive
CCn1c(=O)n(CC)c2cc(N3CCCC3)c(NC(=O)c3ccccc3)cc21	none | Arr-AP2 CP1 inactive | GST-FITC bead inactive
Cn1c(=O)n(C)c2cc(N3CCCCC3)c(NC(=O)c3ccccc3)cc21	none | Arr-AP2 CP1 inactive | GST-FITC bead inactive
CC(C)CCNC(=O)CCC(=O)NNc1nc2ccccc2c2nc(-c3ccccc3)nn12	Arrestin-AP2 inh 63 | Arr-AP2 CP1 inactive | GST-FITC bead inactive
CCCC(=O)OCCNc1cc(Sc2nc3ccccc3[nH]2)c2nonc2c1[N+](=O)[O-]	Arrestin-AP2 inh 55 | Arr-AP2 CP1 inactive | GST-FITC bead inactive
COC(=O)[C@H](CC(C)C)NC(=O)/C=C/[C@H]1O[C@@H](n2ccc(=O)[nH]c2=O)[C@H](O)[C@@H]1O	none (no result: Arrestin-AP2 inh)
O=C1CCCC2=C1C(c1cccs1)Nc1ccccc1N2 (stereo not given)	Arrestin-AP2 inh 70 | Arr-AP2 CP1 inactive | GST-FITC bead inactive
CN(C)C(=O)c1cc(C(=O)c2ccc(C(F)(F)F)cc2F)c[nH]1	Arrestin-AP2 inh 62 | Arr-AP2 CP1 inactive | GST-FITC bead inactive
COc1ccc(S(=O)(=O)N2CCCCC2)cc1NC(=O)c1ccc(=O)[nH]c1	none | Arr-AP2 CP1 inactive | GST-FITC bead inactive
